# Assay outcomes: PubChem BioAssay, Johns Hopkins Ion Channel Center
# Hits are enriched below; roughly 2.3% of the tested compounds scored in any of these assays.
# TRPC6 inh = mouse TRPC6 channel inhibition; Q61143; HEK293-TRPC6, membrane potential dye, ACh-evoked depolarization; hits give low values; B-score at 10 µM; actives 1.1% (n = 310,000); AID 2553;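 active = B-score under library mean minus 3 SD, initial fluorescence not abnormally high, positive integrated signal ratio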;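 note: B-score derived from integrated fluorescence ratio over the kinetic read; more negative B-score means stronger inhibition of depolarization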
# Target sequence (Q61143 whole entry, looked up): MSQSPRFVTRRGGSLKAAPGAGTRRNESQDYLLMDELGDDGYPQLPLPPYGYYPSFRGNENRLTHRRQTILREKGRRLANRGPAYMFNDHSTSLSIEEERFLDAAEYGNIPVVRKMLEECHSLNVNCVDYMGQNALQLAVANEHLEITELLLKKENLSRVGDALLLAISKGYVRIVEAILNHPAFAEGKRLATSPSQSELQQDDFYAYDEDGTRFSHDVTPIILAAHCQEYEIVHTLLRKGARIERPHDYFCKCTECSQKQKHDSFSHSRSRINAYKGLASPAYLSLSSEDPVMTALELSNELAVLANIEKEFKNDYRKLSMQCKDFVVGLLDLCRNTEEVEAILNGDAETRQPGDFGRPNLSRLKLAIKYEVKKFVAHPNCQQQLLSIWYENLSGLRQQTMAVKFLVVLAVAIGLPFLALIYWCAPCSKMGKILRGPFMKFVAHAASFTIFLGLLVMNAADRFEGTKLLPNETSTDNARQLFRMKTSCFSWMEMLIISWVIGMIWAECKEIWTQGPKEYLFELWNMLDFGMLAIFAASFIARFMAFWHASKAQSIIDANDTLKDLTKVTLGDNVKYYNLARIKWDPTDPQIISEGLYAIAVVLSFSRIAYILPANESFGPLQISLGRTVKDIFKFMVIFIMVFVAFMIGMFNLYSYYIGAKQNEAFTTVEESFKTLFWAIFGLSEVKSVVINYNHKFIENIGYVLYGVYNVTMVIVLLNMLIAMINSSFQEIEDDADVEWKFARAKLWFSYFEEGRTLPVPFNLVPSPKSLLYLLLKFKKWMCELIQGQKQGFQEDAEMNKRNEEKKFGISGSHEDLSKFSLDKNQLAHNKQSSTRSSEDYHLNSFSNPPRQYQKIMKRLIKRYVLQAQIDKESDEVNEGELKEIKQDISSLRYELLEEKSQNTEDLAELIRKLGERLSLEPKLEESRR
# TRPC4 inh = inhibitors of mouse TRPC4 channel; Q9QUQ5; HEK293 TRPC4beta/mu-opioid, DAMGO-evoked Fluo4 calcium flux; hits give low values; B-score at 10 µM; actives 0.39% (n = 300,000); AID 2247;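 active = B-score over 3 SD under the library average, no early fluorescence shift, positive overall ratio signal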
#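 Assay system: HEK293 cells with stable TRPC4beta plus mu-opioid receptor expression. Dosing: single dose. Measured by: Fluo4 Ca2+ flux fluorescence. Also added: DAMGO in two steps, submaximal then maximal. Read-out: B score from integrated Fluo4 fluorescence ratio.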
# TRPC4 potent = TRPC4 (mouse) allosteric potentiation | Q9QUQ5 | HEK293 TRPC4beta/mu-opioid, DAMGO EC20, Fluo-4 Ca2+ flux; hits give high values | B-score at 10 µM | actives 0.42% (n = 310,000) | AID 2227;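 active = B-score of calcium response area above 5 SD of library B-scores, with initial fluorescence ratio within 5 SD of library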;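 note: B-score of integrated fluorescence ratio over time as area under calcium response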
# TRPC4 act = TRPC4 (mouse) channel activation; Q9QUQ5; HEK293 TRPC4beta/mu-opioid, Fluo4 calcium fluorescence; hits give high values; AID 2237; actives 0.49% (n = 310,000); B-score at 10 µM;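 active = B-score above 5 SD of library B-scores, and initial fluorescence ratio not above library mean plus 5 SD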;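 note: positive B-score marks a calcium rise read as TRPC4 activation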
#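 System – HEK293 cells stably co-expressing mouse TRPC4beta and mu-opioid receptor · Signal – Fluo4 calcium-sensitive dye fluorescence, kinetic, 1 Hz baseline · Benchmarks – buffer (low) and maximal DAMGO (high) · Read-out – B score of integrated fluorescence ratio per well · Incubation – dye loading 45 min room temperature, 110 s kinetic read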
# TRPC6 activator = mouse TRPC6 channel activation. Q61143. HEK293-TRPC6 membrane potential dye fluorescence; hits give high values. B-score at 10 µM. actives 0.13% (n = 310,000). AID 2550;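 active = B-score of the integrated fluorescence ratio above library mean plus 3 SD, and starting fluorescence ratio within library mean plus 5 SD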;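 note: higher score means more depolarization so channel activation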
# TRPC4 spec 2 = second check of whether TRPC6 inhibitors also affect mouse TRPC4; inhibition, % at 10 µM; actives 42% (n = 920); AID 2776; shares compounds with TRPC6 inh; HEK293 TRPC4/MOR, membrane potential dye fluorescence; channel activated by saturating DAMGO dose;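 active = compounds whose fluorescence signal differed from control wells by over 3 SD, either direction, in both duplicate plates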
# TRPC4 spec = tests whether TRPC6 inhibitors also affect mouse TRPC4 | shares compounds with TRPC6 inh | HEK293 TRPC4/mu-opioid, membrane potential fluorescence | activity change, negative = inhibition, % at 10 µM | actives 61% (n = 920);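 active = rise or fall in signal beyond 3 SD of buffer-only wells in both replicate plates, either sign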;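 note: integrated kinetic ratio of fluorescence range over baseline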
# HEK293 MPD ctr 2-1 = second counter-screen for TRPC6 inhibitors: parental HEK293 cells | AID 2779 | signal change vs control, % at 10 µM | parental HEK293 membrane potential dye fluorescence; maximal acetylcholine challenge after compound addition | actives 31% (n = 920) | shares compounds with TRPC6 inh;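 active = membrane potential signal moving either way by over 3 SD of the maximum-effect control, in both duplicate plates, meaning non-specific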
# HEK293 MPD ctr-1 = parental HEK293 nonspecific activity of TRPC6 inhibitors; shares compounds with TRPC6 inh; parental HEK293 membrane potential dye fluorescence; membrane potential signal change, % at 10 µM; actives 60% (n = 920); AID 2780;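 active = membrane potential signal shifting up or down by more than 3 SD of buffer-only wells, on both duplicate plates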
# HEK293 MPD ctr-2 = counter-screen for TRPC6 modulators: effect in parental HEK293 cells; membrane potential dye fluorescence; membrane potential signal change, % at 10 µM; actives 51% (n = 2,400); shares compounds with TRPC6 inh;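 active = membrane potential signal moves up or down beyond 5 SD from buffer-only wells, on both duplicate plates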
# HEK293 MPD ctr 2-2 = second counter-screen for TRPC6 modulators: effect in parental HEK293 cells; membrane potential dye fluorescence; after compound, maximal acetylcholine stimulation; shares compounds with TRPC6 inh; inhibition, % at 10 µM; actives 14% (n = 2,400);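 active = membrane potential signal drops by more than 5 SD from the mean control signal, in both duplicate plates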;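 note: plate controls were acetylcholine ECmax control wells for no effect and buffer only wells for full effect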
# TRPC4/MOR mod = tests whether TRPC6 modulators also affect mouse TRPC4; percent change from control (negative = decrease, positive = increase), % at 10 µM; actives 69% (n = 2,400); shares compounds with TRPC6 inh; HEK293 TRPC4/mu-opioid, membrane potential fluorescence;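 active = membrane potential signal moved up or down beyond 5 SD of buffer control wells, in both duplicate plates, actives on both sides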;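 note: plate controls were assay buffer wells for no effect and DAMGO maximal-effect wells for full effect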
# TRPC4/MOR inh 2 = second selectivity test of TRPC6 modulators against mouse TRPC4; shares compounds with TRPC6 inh; HEK293 TRPC4/mu-opioid, membrane potential dye fluorescence; stimulated with maximal-effect DAMGO; inhibition, % at 10 µM; actives 55% (n = 2,400);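 active = drop in membrane potential signal beyond 5 SD of the control wells in both duplicate plates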;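 note: TRPC4 counter screen for TRPC6 hits run under conditions tuned for TRPC6 not TRPC4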
# TRPC6 block conf = confirmation of mouse TRPC6 inhibitors; AID 488960; actives 43% (n = 3,300); inhibition, % at 10 µM; HEK293-TRPC6, membrane potential dye, ACh-evoked depolarization; shares compounds with TRPC6 inh;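 active = fluorescence ratio falls more than 5 SD below the full-stimulation control mean, in both duplicate runs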;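 note: integrated fluorescence ratio of peak minus minimum over baseline after agonist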
# TRPC6 act conf = mouse TRPC6 activator confirmation. shares compounds with TRPC6 inh. HEK293-TRPC6 membrane potential dye fluorescence, FDSS. actives 11% (n = 2,800). activation, % at 10 µM;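 active = ratio signal rise beyond 5 SD above unstimulated control wells' mean, seen in both duplicate runs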;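 note: plate controls were buffer EC0 wells for no effect and acetylcholine ECmax response for full effect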
# Starred values were filed as active, the others as inactive; i = inactive; · = no result shown.
SMILES,TRPC6 inh,TRPC4 inh,TRPC4 potent,TRPC4 act,TRPC6 activator,HEK293 MPD ctr-2,HEK293 MPD ctr 2-2,TRPC4/MOR mod,TRPC4/MOR inh 2,TRPC6 block conf,TRPC6 act conf,others
Clc1ccc2nc(CN3CCCCC3)cn2c1,i,i,i,i,i,·,·,·,·,·,·,
CN(C)CCNS(=O)(=O)c1ccc(N2CCc3ccccc32)c([N+](=O)[O-])c1,-7.2*,i,i,i,i,-129%*,i,-28%*,73%*,60%*,i,
CCOC(=O)C1=c2s/c(=C\c3cccnc3)c(=O)n2C(N)=C(C(=O)OC)C1c1cccnc1 (configuration not stated),-5.1*,i,i,i,i,i,i,i,i,i,i,
CSCCC(NC(=O)c1cccc(C)c1)C(=O)OCC(=O)Nc1c(C)nn(-c2ccccc2)c1C (configuration not stated),i,i,i,i,i,·,·,·,·,·,·,
COc1ccc(NC(=O)CN2C(=O)COc3ccc(C)cc32)cc1,i,i,i,i,i,·,·,·,·,·,·,
Cc1ccc(-c2nc3c(c(=O)c4ccccc4n3C)c(=O)n2-c2ccc(F)cc2)cc1,i,i,i,i,i,·,·,·,·,·,·,
Cc1ccc(OCC(O)Cn2c(N3CCCCC3)nc3c2c(=O)[nH]c(=O)n3C)cc1C (configuration not stated),i,i,i,i,i,·,·,·,·,·,·,
Cn1c(=O)c2c(nc(N3CCOCC3)n2CCSc2ncccn2)n(C)c1=O,-5.6*,i,i,i,i,-360%*,i,-56%*,i,i,i,
CCOc1ccc(OCC)c(S(=O)(=O)n2cnc(C)c2)c1,i,i,i,i,i,·,·,·,·,·,·,
Cc1cccc(C)c1NC(=O)CNC(=O)Cn1nc(C)c(C)c(C#N)c1=O,i,i,i,i,i,·,·,·,·,·,·,
C=CCNC(=O)c1ccccc1NC(=O)C1CC(=O)N(C(C)C)C1 (configuration not stated),i,i,i,i,i,·,·,·,·,·,·,
COc1cccc(CC(=O)NC2CCCN(Cc3ccccc3F)C2)c1 (configuration not stated),i,i,i,i,i,·,·,·,·,·,·,
COCCn1c(-c2ccc(Br)cc2)nc2oc3cc(OC)ccc3c(=O)c2c1=O,i,i,i,i,i,·,·,·,·,·,·,
O=[N+]([O-])c1cccc(-c2c[n+]3c(n2-c2ccccc2)SCC3)c1,-5.2*,i,i,i,i,i,i,i,34%*,47%*,i,
CCN(CC)c1ccc(S(=O)(=O)N2CCCCC2)cc1NC(=O)C1CCC1,-5.5*,i,i,i,12*,i,i,22%*,30%*,76%*,96%*,
COCCCn1c(=N)c(C(N)=S)cc2c(=O)n3cccc(C)c3nc21,-6.3*,i,i,i,i,i,i,i,i,i,i,
OC1(c2cccs2)CN(c2ccc(Cl)cc2)C2=[N+]1CCCS2 (configuration not stated),i,i,i,i,i,·,·,·,·,·,·,
Cc1c(C(=O)OCc2ccc(F)cc2)sc2nc3n(c(=O)c12)CCC3,i,i,i,i,i,·,·,·,·,·,·,
CCOC(=O)C(CCCCOc1cccc(CC)c1)C(=O)OCC,i,i,i,i,i,·,·,·,·,·,·,
N=c1n(Cc2ccccc2)c2ccccc2n1CC(O)c1ccccc1 (configuration not stated),-7.8*,i,i,i,i,·,·,·,·,i,i,TRPC4 spec 2=28%*;TRPC4 spec=27%*;HEK293 MPD ctr 2-1=i;HEK293 MPD ctr-1=10%*
COCCC(=O)N1CCC(Oc2ccc(C(=O)N3CCC(N(C)C)C3)cc2)CC1 (configuration not stated),i,i,i,i,i,·,·,·,·,·,·,
COc1ccc(NS(=O)(=O)c2cccc(C(=O)O)c2)cc1,-5.4*,i,i,i,i,i,i,i,i,i,i,
CCOC(=O)c1nc2cc3n(c(CC(C)C)c-2c1C)CC(C)=C3C,-6.4*,i,i,i,i,-87%*,69%*,-20%*,54%*,49%*,i,
CN(C(=O)COC(=O)C1CCN(S(=O)(=O)c2ccc3c(c2)OCCO3)CC1)C1CCCCC1,i,i,i,i,i,·,·,·,·,·,·,
C=CCn1c2ccccc2c2nnc(SCCN3CCCCC3)nc21,-8.6*,i,i,i,i,·,·,·,·,i,i,TRPC4 spec 2=73%*;TRPC4 spec=-14%*;HEK293 MPD ctr 2-1=i;HEK293 MPD ctr-1=-154%*
Cc1cccc(-n2cnc(C(=O)NC3CCCCCC3)c2)n1,-6*,i,i,i,i,i,i,9.0%*,i,i,i,
N#CC1=C(N)Oc2cc(N)ccc2C1c1ccc(F)cc1F (configuration not stated),i,i,i,64*,39*,121%*,i,i,i,i,27%*,
CCCCCC(=O)NC(=S)Nc1ccc2oc(=O)ccc2c1,-6.4*,i,i,i,i,i,i,-14%*,i,i,i,
O=C(c1ccc(CNS(=O)(=O)c2ccc(Br)cc2)cc1)N1CCCCCC1,i,i,i,i,i,·,·,·,·,·,·,
